In ChEMBL document CHEMBL3044840, “Antifungal activities of metabolites produced by a termite-associated Streptomyces canus BYB02” (J Agric Food Chem, 2013):
Converted amounts (≈) assume the structure as drawn.

Legend:
Cytospora mali = test: Antifungal activity against Valsa mali assessed as inhibition of mycelial growth; assay type: functional, organism-based
Procedure, shortened: (§1)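 Mycelial growth on potato dextrose agar in 9 cm dishes containing serial concentrations of sample, dissolved in aqueous 1% DMSO/4% Tween-80. Mycelium inoculated at plate centre and incubated in the dark at 28 °C until control growth reached the dish edge. Inhibition (%) = (1 − Da/Db) × 100 from growth-zone diameters. IC50 by probit analysis. Cycloheximide as positive control. Run in triplicate.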

Pyricularia grisea [1] = test: Antifungal activity against Magnaporthe grisea assessed as inhibition of mycelial growth; assay type: functional, organism-based
Procedure, shortened: (§2)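 Poisoned-food assay. Serial concentrations in aqueous 1% DMSO/4% Tween-80 were mixed into molten potato dextrose agar. Mycelium was inoculated at the plate centre and incubated in the dark at 28 °C until control growth reached the dish edge. Inhibition % = (1 − Da/Db) × 100 from colony diameters. IC50 by probit analysis; run in triplicate.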

Pyricularia grisea [2] = test: Antifungal activity against Magnaporthe grisea in fourth-leaf stage of rice plant assessed as preventive efficacy at 100 ug/ml after 11 days relative to control; assay type: functional
[3] = system: Fusarium oxysporum f. sp. cucumerinum; test: Antifungal activity against Fusarium oxysporum f. sp. cucumerinum assessed as inhibition of mycelial growth; assay type: functional, organism-based; procedure, shortened: as §1
Pyricularia grisea [4] = test: Antifungal activity against Magnaporthe grisea in fourth-leaf stage of rice plant assessed as curative efficacy at 100 ug/ml after 11 days relative to control; assay type: functional
Rhizoctonia solani = test: Antifungal activity against Rhizoctonia solani assessed as inhibition of mycelial growth; assay type: functional, organism-based; procedure, shortened: as §1
Dothiorella gregaria = test: Antifungal activity against Dothiorella gregaria assessed as inhibition of mycelial growth; assay type: functional, organism-based; procedure, shortened: as §1
Fusarium graminearum = test: Antifungal activity against Fusarium graminearum assessed as inhibition of mycelial growth; assay type: functional, organism-based; procedure, shortened: as §2
Pyricularia grisea [5] = test: Antifungal activity against Magnaporthe grisea assessed as inhibition of spore germination after 12 hr by light microscopic analysis; assay type: functional, organism-based
Procedure, shortened: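 M. oryzae spores were taken from 7-day oatmeal–tomato agar cultures. 50 μL of compound in 1% DMSO/4% Tween-80 was mixed with 50 μL spore suspension (2.5 × 10^5 spores). 40 μL drops went on slides, in triplicate. Slides were kept in a moist chamber at 28 °C for 12 h. About 100 spores per replicate were scored; IC50 by probit analysis.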

| Compound | IC50 (Cytospora mali) | IC50 (Pyricularia grisea [1]) | Activity (Pyricularia grisea [2]) | IC50 [3] | Activity (Pyricularia grisea [4]) | IC50 (Rhizoctonia solani) | IC50 (Dothiorella gregaria) | IC50 (Fusarium graminearum) | IC50 (Pyricularia grisea [5]) |
| --- | --- | --- | --- | --- | --- | --- | --- | --- | --- |
| Cc1cc(O)cc2cc3c(c(O)c12)C(=O)c1c(O)cc(O)cc1C3=O [TETRACENOMYCIN D] | > 25 µg/mL | > 25 µg/mL | – | – | – | – | – | – | – |
| COC(=O)Nc1nc2ccccc2[nH]1 [CARBENDAZIM] | – | – | 58.7% | – | – | – | – | – | – |
| Cc1cc(O)c2c3c4c(cc(O)c13)C(C)(C)C(=O)c1c(O)cc(O)c(c1-4)C2=O [HELIOMYCIN] | 1.1 µg/mL (≈ 2.92 µM) | 3.8 µg/mL (≈ 10.1 µM) | 66.8% | > 100 µg/mL | <25% | > 100 µg/mL | > 100 µg/mL | > 100 µg/mL | 5.55 µg/mL (≈ 14.7 µM) |
| C[C@@H]1C[C@@H]([C@H](O)CC2CC(=O)NC(=O)C2)C(=O)[C@@H](C)C1 [CYCLOHEXIMIDE] | 0.3 µg/mL (≈ 1.07 µM) | 2.3 µg/mL (≈ 8.17 µM) | – | 4.9 µg/mL (≈ 17.4 µM) | – | 0.3 µg/mL (≈ 1.07 µM) | 0.9 µg/mL (≈ 3.2 µM) | 3.3 µg/mL (≈ 11.7 µM) | – |
